Columns and labels:
K562 = test: Antiproliferative activity against human K562 cell line; type: functional, cell-based
Tubulin = Tubulin (Sus scrofa, UniProt P02554+P02550); test: Inhibition of tubulin polymerization in porcine brain
MDR = test: Antiproliferative activity against LT12 MDR cells by XTT assay after 48 hrs; type: functional, cell-based; conditions: Rattus norvegicus
Procedure, shortened: (§1)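 Tumour cell lines were seeded at 1 × 10^3 to 8 × 10^4 cells/well for logarithmic growth and exposed to a concentration series for 48 h. Proliferation was read as cellular metabolic activity by XTT. IC50 came from dose-response curves by nonlinear regression, with at least two replicates.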

L1210 = test: Antiproliferative activity against L1210 VCR cells by XTT assay after 48 hrs; type: functional, cell-based; conditions: Mus musculus, L1210, 48 h; procedure, shortened: as §1
P388 [1] = test: Antiproliferative activity against P388 cells by XTT assay after 48 hrs; type: functional, cell-based; conditions: Mus musculus, P388, 48 h; procedure, shortened: as §1
P388 [2] = test: Antiproliferative activity against P388 ADR cells by XTT assay after 48 hrs; type: functional, cell-based; conditions: Mus musculus, P388, 48 h; procedure, shortened: as §1
cells = conditions: Rattus norvegicus, LT12, 48 h
[3] = Cell cycle arrest in KB/HeLa cells by accumulation at S phase at 31.6 nM; type: functional, cell-based; conditions: Homo sapiens
Procedure, shortened: (§2)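 Subconfluent KB/HeLa cells were treated with a concentration series for 24 h at 37 °C, then detached and fixed in 70% ethanol. DNA was stained with propidium iodide alongside RNase digestion and measured by flow cytometry. Phase fractions came from cell-cycle modelling software, and IC50 from nonlinear regression.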

[4] = Cell cycle arrest in KB/HeLa cells by accumulation at S phase at 100 nM; type: functional, cell-based; conditions: Homo sapiens; procedure, shortened: as §2
[5] = Cell cycle arrest in KB/HeLa cells by accumulation at S phase at 316 nM; type: functional, cell-based; conditions: Homo sapiens; procedure, shortened: as §2
[6] = Cell cycle arrest in KB/HeLa cells by accumulation at G2/M phase at 0.3 nM; type: functional, cell-based; conditions: Homo sapiens; procedure, shortened: as §2
[7] = Cell cycle arrest in KB/HeLa cells by accumulation at G2/M phase at 1 nM; type: functional, cell-based; conditions: Homo sapiens; procedure, shortened: as §2
[8] = Cell cycle arrest in KB/HeLa cells by accumulation at G2/M phase at 10 nM; type: functional, cell-based; conditions: Homo sapiens; procedure, shortened: as §2
[9] = Cell cycle arrest in KB/HeLa cells by accumulation at G2/M phase at 31.6 nM; type: functional, cell-based; conditions: Homo sapiens; procedure, shortened: as §2
[10] = Cell cycle arrest in KB/HeLa cells by accumulation at G2/M phase at 100 nM; type: functional, cell-based; conditions: Homo sapiens; procedure, shortened: as §2
[11] = Cell cycle arrest in KB/HeLa cells by accumulation at G2/M phase at 316 nM; type: functional, cell-based; conditions: Homo sapiens; procedure, shortened: as §2
[12] = Cell cycle arrest in KB/HeLa cells by accumulation at G1 phase at 0.3 nM; type: functional, cell-based; conditions: Homo sapiens; procedure, shortened: as §2
[13] = Cell cycle arrest in KB/HeLa cells by accumulation at G1 phase at 1 nM; type: functional, cell-based; conditions: Homo sapiens; procedure, shortened: as §2
[14] = Cell cycle arrest in KB/HeLa cells by accumulation at G1 phase at 3.16 nM; type: functional, cell-based; conditions: Homo sapiens; procedure, shortened: as §2
[15] = Cell cycle arrest in KB/HeLa cells by accumulation at G1 phase at 10 nM; type: functional, cell-based; conditions: Homo sapiens; procedure, shortened: as §2
[16] = Cell cycle arrest in KB/HeLa cells by accumulation at G1 phase at 31.6 nM; type: functional, cell-based; conditions: Homo sapiens; procedure, shortened: as §2
[17] = Cell cycle arrest in KB/HeLa cells by accumulation at G1 phase at 100 nM; type: functional, cell-based; conditions: Homo sapiens; procedure, shortened: as §2
[18] = Cell cycle arrest in KB/HeLa cells by accumulation at G1 phase at 316 nM; type: functional, cell-based; conditions: Homo sapiens; procedure, shortened: as §2
[19] = Cell cycle arrest in KB/HeLa cells by accumulation at G2/M phase; type: functional, cell-based; conditions: Homo sapiens; procedure, shortened: as §2
[20] = Antiproliferative activity against KB/HeLa cells by XTT assay after 48 hrs; type: functional, cell-based; conditions: Homo sapiens; procedure, shortened: as §1
RKO [21] = test: Antiproliferative activity against RKO cells with ectopic-induced p27kip1-expression by XTT assay after 48 hrs; type: functional, cell-based; conditions: Homo sapiens
Procedure, shortened: (§3)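 RKO colon adenocarcinoma cells carry an ecdysone-inducible p27kip1 vector. On day 1 they were plated with 3 µM ponasterone A (induced, 2 × 10^4 cells/well) or without it (not induced, 6 × 10^3 cells/well) and held 24 h at 37 °C. Compound or DMSO control was then added for 48 h at 37 °C, followed by a standard XTT read-out.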

[22] = Cell cycle arrest in KB/HeLa cells by accumulation at S phase at 0.3 nM; type: functional, cell-based; conditions: Homo sapiens; procedure, shortened: as §2
[23] = Cell cycle arrest in KB/HeLa cells by accumulation at S phase at 1 nM; type: functional, cell-based; conditions: Homo sapiens; procedure, shortened: as §2
[24] = Cell cycle arrest in KB/HeLa cells by accumulation at S phase at 3.16 nM; type: functional, cell-based; conditions: Homo sapiens; procedure, shortened: as §2
[25] = Cell cycle arrest in KB/HeLa cells by accumulation at S phase at 10 nM; type: functional, cell-based; conditions: Homo sapiens; procedure, shortened: as §2
SK-OV-3 = test: Antiproliferative activity against SKOV3 cells by XTT assay after 48 hrs; type: functional, cell-based; conditions: Homo sapiens, SK-OV-3, 48 h; procedure, shortened: as §1
SF-268 = test: Antiproliferative activity against SF268 cells by XTT assay after 48 hrs; type: functional, cell-based; conditions: Homo sapiens, SF-268, 48 h; procedure, shortened: as §1
NCI-H460 = test: Antiproliferative activity against NCI-H460 cells by XTT assay after 48 hrs; type: functional, cell-based; conditions: Homo sapiens, NCI-H460, 48 h; procedure, shortened: as §1
RKO [26] = test: Antiproliferative activity against RKO cells by XTT assay after 48 hrs; type: functional, cell-based; conditions: Homo sapiens; procedure, shortened: as §3

What does the source list for `COc1cc(COc2c3ccccc3cc3sccc23)cc(OC)c1OC`?
IC50 (K562): 8950 nM; IC50 (Tubulin): > 10000 nM

With `COc1ccc(CC(=O)Oc2c3ccccc3cc3sccc23)cc1` as the compound, how does the IC50 (K562) read?
Its IC50 is 15000 nM.

What about the IC50 (Tubulin) of the same compound?
Its IC50 is over 10000 nM.

For `O=C1c2ccccc2/C(=C/c2ccc(O)cc2)c2sccc21`, which IC50 (K562) is on record?
The IC50 was 810 nM.

Which results are given for `COc1ccc(C(=O)Oc2c3ccccc3cc3sccc23)cc1`?
IC50 (K562): > 90000 nM; IC50 (Tubulin): > 10000 nM

Which IC50 (K562) does the source give for `O=C1c2ccccc2/C(=C/c2cc(Br)c(O)c(Br)c2)c2sccc21` here?
The IC50 was 6690 nM.

For `COc1ccc(/C=C2/c3ccccc3C(=O)c3ccsc32)cc1O`, which IC50 (K562) is on record?
The IC50 was 230 nM.

What about the IC50 (Tubulin) of the same compound?
Its IC50 is 1400 nM.

For `COc1cc(/C=C2/c3ccccc3C(=O)c3ccsc32)cc(OC)c1OC`, which IC50 (K562) is on record?
Its IC50 is 600 nM.

What about the IC50 (Tubulin) of the same compound?
Its IC50 is 7400 nM.

With `O=C1c2ccccc2Cc2sccc21` as the compound, how does the IC50 (K562) read?
The IC50 was 7000 nM.

Which results are given for `CC[C@]1(O)C[C@@H]2CN(CCc3c([nH]c4ccccc34)[C@@](C(=O)OC)(c3cc4c(cc3OC)N(C)[C@H]3[C@@](O)(C(N)=O)[C@H](O)[C@]5(CC)C=CCN6CC[C@]43[C@@H]65)C2)C1` [VINDESINE]?
IC50 (MDR): 260 nM; IC50 (L1210): > 5000 nM; IC50 (P388 [1]): 10 nM; IC50 (P388 [2]): 1100 nM; IC50 (cells): 1 nM

For `O=C1c2ccccc2/C(=C/c2ccc([N+](=O)[O-])cc2)c2sccc21`, which IC50 (K562) is on record?
Its IC50 is 720 nM.

What about the IC50 (Tubulin) of the same compound?
Its IC50 is over 10000 nM.

Which IC50 (K562) does the source give for `O=C1c2ccccc2/C(=C/c2ccccc2)c2sccc21` here?
The IC50 was 330 nM.

And the IC50 (Tubulin)?
Its IC50 is 6200 nM.

For `COc1ccc(CCOc2c3ccccc3cc3sccc23)cc1`, which IC50 (K562) is on record?
Its IC50 is 5300 nM.

What about the IC50 (Tubulin) of the same compound?
Its IC50 is over 10000 nM.

With `c1ccc(COc2c3ccccc3cc3sccc23)cc1` as the compound, how does the IC50 (K562) read?
The IC50 was 2380 nM.

Which Activity [3] does the source give for `COc1cc2c(c(OC)c1OC)-c1ccc(OC)c(=O)cc1[C@@H](NC(C)=O)CC2` [COLCHICINE] here?
The Activity was 11.9%.

What about the Activity [4] of the same compound?
Its Activity is 5.1%.

And the Activity [5]?
The Activity was 5.2%.

And the Activity [6]?
Its Activity is 10.1%.

What about the Activity [7] of the same compound?
The Activity was 10%.

What about the Activity [8] of the same compound?
The Activity was 32.1%.

What about the Activity [9] of the same compound?
The Activity was 87.6%.

What about the Activity [10] of the same compound?
The Activity was 94.7%.

And the Activity [11]?
Its Activity is 94.5%.

And the Activity [12]?
The Activity was 63.3%.

What about the Activity [13] of the same compound?
Its Activity is 64.7%.

What about the Activity [14] of the same compound?
Its Activity is 64.3%.

What about the Activity [15] of the same compound?
The Activity was 32.2%.

And the Activity [16]?
Its Activity is 0.5%.

What about the Activity [17] of the same compound?
Its Activity is 0.3%.

What about the Activity [18] of the same compound?
The Activity was 0.3%.

And the EC50 [19]?
Its EC50 is 14 nM.

What about the IC50 [20] of the same compound?
Its IC50 is 30 nM.

And the IC50 (RKO [21])?
Its IC50 is over 10000 nM.

And the Activity [22]?
Its Activity is 26.6%.

And the Activity [23]?
Its Activity is 25.4%.

What about the Activity [24] of the same compound?
The Activity was 25.1%.

What about the Activity [25] of the same compound?
Its Activity is 35.7%.

For `COc1ccc(COc2c3ccccc3cc3sccc23)cc1`, which IC50 (K562) is on record?
The IC50 was 250 nM.

And the IC50 (Tubulin)?
The IC50 was 1520 nM.

And the IC50 [20]?
The IC50 was 470 nM.

And the IC50 (SK-OV-3)?
Its IC50 is 270 nM.

And the IC50 (SF-268)?
The IC50 was 430 nM.

And the IC50 (NCI-H460)?
The IC50 was 980 nM.

What about the IC50 (RKO [21]) of the same compound?
Its IC50 is over 9000 nM.

And the IC50 (RKO [26])?
Its IC50 is 280 nM.

For `COc1ccc2[nH]cc(/C=C3/c4ccccc4C(=O)c4ccsc43)c2c1`, which IC50 (K562) is on record?
The IC50 was 240 nM.

— ChEMBL document CHEMBL1138222, “9-Benzylidene-naphtho[2,3-b]thiophen-4-ones as novel antimicrotubule agents-synthesis, antiproliferative activity, and inhibition of tubulin polymerization” (J Med Chem, 2006)
